According to ChEMBL document CHEMBL1649151, “Urinary bactericidal activity of Doripenem versus that of levofloxacin in patients with complicated urinary tract infections or pyelonephritis” (Antimicrob Agents Chemother, 2009):
In brackets after ≈: the same amount, converted by molar mass.

What was measured:
Escherichia coli [1] = experiment: Antimicrobial activity against Escherichia coli 1949821 B-M isolated from patient with pyelonephritis assessed as >3-log reduction in urinary bacterial titer after 12 hrs; format: functional, Urine
Summary of the method: (§1)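 Urine was collected on day 3 of i.v. therapy (steady state) over 4-h intervals from infusion start (0–4 to 20–24 h), stored at –80°C and sterile filtered. It was serially diluted twofold (1:0 up to 1:131,072) in the patient's own pre-dose drug-free urine. Microdilution used a final inoculum of 1.0 x 10^6 to 9.5 x 10^6 CFU/ml, incubated 18 h at 37°C in air. 10 µl was subcultured onto 5% blood Columbia agar for 24 h at 37°C. The bactericidal endpoint was >99.9% (>3-log) kill, reported as a reciprocal titer.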

Escherichia coli [2] = experiment: Antimicrobial activity against Escherichia coli 2062717 B-P isolated from patient with pyelonephritis by Etest; format: functional
[3] = test system: Staphylococcus epidermidis; experiment: Antimicrobial activity against Staphylococcus epidermidis 1949822 B-J isolated from patient with pyelonephritis by Etest; format: functional
Escherichia coli [4] = experiment: Antimicrobial activity against Escherichia coli 1949820 B-N isolated from patient with pyelonephritis assessed as >3-log reduction in urinary bacterial titer after 4 hrs; format: functional, Urine; summary of the method: as §1
Proteus mirabilis [5] = experiment: Antimicrobial activity against Proteus mirabilis 1134841 isolated from patient with pyelonephritis assessed as >3-log reduction in urinary bacterial titer after 16 hrs; format: functional, Urine
Summary of the method: (§2)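 Patient urine was collected on day 3 of i.v. therapy (steady state) over 4-h intervals after infusion start, stored at –80°C, and sterile filtered. It was twofold serially diluted (1:0 to 1:131,072) in the patient's own pre-dose drug-free urine, inoculated to 1.0 x 10^6–9.5 x 10^6 CFU/ml, and incubated for 18 h at 37°C. Subcultures were grown on blood agar for 24 h. The UBT is the reciprocal of the highest dilution giving >99.9% kill.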

Enterococcus faecalis [6] = experiment: Antimicrobial activity against Enterococcus faecalis 1780065 B-B isolated from patient with pyelonephritis assessed as >3-log reduction in urinary bacterial titer after 16 hrs; format: functional, Urine
Summary of the method: (§3)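 Urine was collected before dosing and on day 3 of i.v. therapy (steady state), in 4-h intervals from infusion start (0–4 to 20–24 h), stored at −80°C and sterile filtered. It was serially diluted twofold (1:0 to 1:131,072) in the patient's drug-free pre-dose urine. Microdilution used an inoculum of 1.0 x 10^6–9.5 x 10^6 CFU/ml, incubated 18 h at 37°C, then subcultured 24 h on blood agar. The endpoint was >99.9% kill, reported as reciprocal titer.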

Proteus mirabilis [7] = experiment: Antimicrobial activity against Proteus mirabilis 1134841 isolated from patient with pyelonephritis assessed as >3-log reduction in urinary bacterial titer after 4 hrs; format: functional, Urine; summary of the method: as §2
Escherichia coli [8] = experiment: Antimicrobial activity against Escherichia coli 1949821 B-M isolated from patient with pyelonephritis by Etest; format: functional
Escherichia coli [9] = experiment: Antimicrobial activity against Escherichia coli 1135121 isolated from patient with pyelonephritis by Etest; format: functional
Pseudomonas aeruginosa [10] = experiment: Antimicrobial activity against Pseudomonas aeruginosa 1134642 isolated from patient with pyelonephritis assessed as >3-log reduction in urinary bacterial titer after 4 hrs; format: functional, Urine; summary of the method: as §2
Pseudomonas aeruginosa [11] = experiment: Antimicrobial activity against Pseudomonas aeruginosa […] assessed as >3-log reduction in urinary bacterial titer after 16 hrs; format: functional, Urine; summary of the method: as §2
Staphylococcus aureus [12] = experiment: Antimicrobial activity against Staphylococcus aureus 1134684 isolated from patient with pyelonephritis assessed as >3-log reduction in urinary bacterial titer after 20 hrs; format: functional, Urine; summary of the method: as §2
Escherichia coli [13] = experiment: Antimicrobial activity against Escherichia coli 1949820 B-N isolated from patient with pyelonephritis assessed as >3-log reduction in urinary bacterial titer after 24 hrs; format: functional, Urine; summary of the method: as §1
Escherichia coli [14] = experiment: Antimicrobial activity against Escherichia coli 1949820 B-N isolated from patient with pyelonephritis assessed as >3-log reduction in urinary bacterial titer after 8 hrs; format: functional, Urine; summary of the method: as §1
Enterococcus faecalis [15] = experiment: Antimicrobial activity against Enterococcus faecalis 1780065 B-B isolated from patient with pyelonephritis assessed as >3-log reduction in urinary bacterial titer after 24 hrs; format: functional, Urine; summary of the method: as §3
Pseudomonas aeruginosa [16] = experiment: Antimicrobial activity against Pseudomonas aeruginosa 1134642 isolated from patient with pyelonephritis assessed as >3-log reduction in urinary bacterial titer after 16 hrs; format: functional, Urine; summary of the method: as §2
Pseudomonas aeruginosa [17] = experiment: Antimicrobial activity against Pseudomonas aeruginosa […] assessed as >3-log reduction in urinary bacterial titer after 20 hrs; format: functional, Urine; summary of the method: as §2
Escherichia coli [18] = experiment: Antimicrobial activity against Escherichia coli 1949821 B-M isolated from patient with pyelonephritis assessed as >3-log reduction in urinary bacterial titer after 16 hrs; format: functional, Urine; summary of the method: as §1
Staphylococcus aureus [19] = experiment: Antimicrobial activity against Staphylococcus aureus 1134684 isolated from patient with pyelonephritis assessed as >3-log reduction in urinary bacterial titer after 12 hrs; format: functional, Urine; summary of the method: as §2
Pseudomonas aeruginosa [20] = experiment: Antimicrobial activity against Pseudomonas aeruginosa 1134642 isolated from patient with pyelonephritis assessed as >3-log reduction in urinary bacterial titer after 20 hrs; format: functional, Urine; summary of the method: as §2
Escherichia coli [21] = experiment: Antimicrobial activity against Escherichia coli 1135121 isolated from patient with pyelonephritis assessed as >3-log reduction in urinary bacterial titer after 24 hrs; format: functional, Urine; summary of the method: as §3
[22] = Drug excretion in pyelonephritis patient urine at 250 mg/kg, iv administered every 24 hrs; format: ADME, organism-based; design: dose 250 mg/kg, route intravenous; conditions: human, read-out: Activity
Enterococcus faecalis [23] = experiment: Antimicrobial activity against Enterococcus faecalis 1780065 B-B isolated from patient with pyelonephritis assessed as >3-log reduction in urinary bacterial titer after 12 hrs; format: functional, Urine; summary of the method: as §3
Pseudomonas aeruginosa [24] = experiment: Antimicrobial activity against Pseudomonas aeruginosa […] assessed as >3-log reduction in urinary bacterial titer after 24 hrs; format: functional, Urine; summary of the method: as §2
Escherichia coli [25] = experiment: Antimicrobial activity against Escherichia coli 1135121 isolated from patient with pyelonephritis assessed as >3-log reduction in urinary bacterial titer after 20 hrs; format: functional, Urine; summary of the method: as §3
Staphylococcus aureus [26] = experiment: Antimicrobial activity against Staphylococcus aureus 1134684 isolated from patient with pyelonephritis by Etest; format: functional
Proteus mirabilis [27] = experiment: Antimicrobial activity against Proteus mirabilis 1134841 isolated from patient with pyelonephritis assessed as >3-log reduction in urinary bacterial titer after 12 hrs; format: functional, Urine; summary of the method: as §2
Proteus mirabilis [28] = experiment: Antimicrobial activity against Proteus mirabilis 1134841 isolated from patient with pyelonephritis assessed as >3-log reduction in urinary bacterial titer after 20 hrs; format: functional, Urine; summary of the method: as §2
Escherichia coli [29] = experiment: Antimicrobial activity against Escherichia coli 1949820 B-N isolated from patient with pyelonephritis assessed as >3-log reduction in urinary bacterial titer after 12 hrs; format: functional, Urine; summary of the method: as §1
Pseudomonas aeruginosa [30] = experiment: Antimicrobial activity against Pseudomonas aeruginosa ATCC 27853 isolated from patient with pyelonephritis assessed as >3-log reduction in urinary bacterial titer after 8 hrs; format: functional, Urine; summary of the method: as §2
Escherichia coli [31] = experiment: Antimicrobial activity against Escherichia coli 1135121 isolated from patient with pyelonephritis assessed as >3-log reduction in urinary bacterial titer after 12 hrs; format: functional, Urine; summary of the method: as §3
Escherichia coli [32] = experiment: Antimicrobial activity against Escherichia coli 1135121 isolated from patient with pyelonephritis assessed as >3-log reduction in urinary bacterial titer after 8 hrs; format: functional, Urine; summary of the method: as §3
Escherichia coli [33] = experiment: Antimicrobial activity against Escherichia coli 1949821 B-M isolated from patient with pyelonephritis assessed as >3-log reduction in urinary bacterial titer after 8 hrs; format: functional, Urine; summary of the method: as §2
Escherichia coli [34] = experiment: Antimicrobial activity against Escherichia coli 1949820 B-N isolated from patient with pyelonephritis by Etest; format: functional
Proteus mirabilis [35] = experiment: Antimicrobial activity against Proteus mirabilis 1134841 isolated from patient with pyelonephritis by Etest; format: functional
Staphylococcus aureus [36] = experiment: Antimicrobial activity against Staphylococcus aureus 1134684 isolated from patient with pyelonephritis assessed as >3-log reduction in urinary bacterial titer after 4 hrs; format: functional, Urine; summary of the method: as §2

| SMILES | urinary bactericidal titer (Escherichia coli [1]) [titer] | MIC (Escherichia coli [2]) [µg/mL] | MIC [3] [µg/mL] | urinary bactericidal titer (Escherichia coli [4]) [titer] | urinary bactericidal titer (Proteus mirabilis [5]) [reciprocal titer] | Time (Enterococcus faecalis [6]) [h] | urinary bactericidal titer (Proteus mirabilis [7]) [reciprocal titer] | MIC (Escherichia coli [8]) [µg/mL] | MIC (Escherichia coli [9]) [µg/mL] | urinary bactericidal titer (Pseudomonas aeruginosa [10]) [reciprocal titer] | urinary bactericidal titer (Pseudomonas aeruginosa [11]) [reciprocal titer] | urinary bactericidal titer (Staphylococcus aureus [12]) [reciprocal titer] | Time (Escherichia coli [13]) [h] | urinary bactericidal titer (Escherichia coli [14]) [titer] | Time (Enterococcus faecalis [15]) [h] | urinary bactericidal titer (Pseudomonas aeruginosa [16]) [reciprocal titer] | urinary bactericidal titer (Pseudomonas aeruginosa [17]) [reciprocal titer] | Time (Escherichia coli [18]) [h] | urinary bactericidal titer (Staphylococcus aureus [19]) [reciprocal titer] | urinary bactericidal titer (Pseudomonas aeruginosa [20]) [reciprocal titer] | other results |
| --- | --- | --- | --- | --- | --- | --- | --- | --- | --- | --- | --- | --- | --- | --- | --- | --- | --- | --- | --- | --- | --- |
| C[C@@H](O)[C@H]1C(=O)N2C(C(=O)O)=C(S[C@@H]3CN[C@H](CNS(N)(=O)=O)C3)[C@H](C)[C@H]12 [DORIPENEM] | 32800 | ≤ 0.015 | > 32 | 32800 | 1540 | 48 | 2048 | ≤ 0.015 | ≤ 0.015 | 4096 | 1540 | 8 | 5120 | 12300 | 32 | 2048 | 4096 | 8192 | 12 | 4096 | urinary bactericidal titer (Escherichia coli [21]): 4096 reciprocal titer; dose excreted at 24 h [22]: 80%; urinary bactericidal titer (Enterococcus faecalis [23]): 192 reciprocal titer; urinary bactericidal titer (Pseudomonas aeruginosa [24]): 512 reciprocal titer; urinary bactericidal titer (Escherichia coli [25]): 32800 titer; MIC (Staphylococcus aureus [26]): 32 µg/mL (≈ 76.1 µM); urinary bactericidal titer (Proteus mirabilis [27]): 6140 reciprocal titer; urinary bactericidal titer (Proteus mirabilis [28]): 8192 reciprocal titer; urinary bactericidal titer (Escherichia coli [29]): 32800; urinary bactericidal titer (Pseudomonas aeruginosa [30]): 1024 reciprocal titer; urinary bactericidal titer (Escherichia coli [31]): 65500 titer; urinary bactericidal titer (Escherichia coli [32]): 24600 titer; urinary bactericidal titer (Escherichia coli [33]): 12300 titer; MIC (Escherichia coli [34]): 0.03 µg/mL (≈ 0.0713 µM); MIC (Proteus mirabilis [35]): 0.03 µg/mL (≈ 0.0713 µM); urinary bactericidal titer (Staphylococcus aureus [36]): 8 reciprocal titer |
| C[C@H]1COc2c(N3CCN(C)CC3)c(F)cc3c(=O)c(C(=O)O)cn1c23.C[C@H]1COc2c(N3CCN(C)CC3)c(F)cc3c(=O)c(C(=O)O)cn1c23.O [LEVOFLOXACIN] | 64 | 8 | 8 | 4 | 0 | 16 | 0 | 0.125 | 4 | 2 | 8 | 2 | 0 | 2 | 6 | 1 | 6 | 48 | 4 | 1 | urinary bactericidal titer (Escherichia coli [21]): 2 reciprocal titer; dose excreted at 24 h [22]: 80%; urinary bactericidal titer (Enterococcus faecalis [23]): 16 reciprocal titer; urinary bactericidal titer (Pseudomonas aeruginosa [24]): 4 reciprocal titer; urinary bactericidal titer (Escherichia coli [25]): 3 titer; MIC (Staphylococcus aureus [26]): 4 µg/mL; urinary bactericidal titer (Proteus mirabilis [27]): 0 reciprocal titer; urinary bactericidal titer (Proteus mirabilis [28]): 0 reciprocal titer; Time (Escherichia coli [29]): 0.5 h; urinary bactericidal titer (Pseudomonas aeruginosa [30]): 16 reciprocal titer; urinary bactericidal titer (Escherichia coli [31]): 3 titer; urinary bactericidal titer (Escherichia coli [32]): 8 titer; urinary bactericidal titer (Escherichia coli [33]): 128 titer; MIC (Escherichia coli [34]): 8 µg/mL; MIC (Proteus mirabilis [35]): > 8 µg/mL; urinary bactericidal titer (Staphylococcus aureus [36]): 8 reciprocal titer |
